ADAM17 inh = ADAM17 inhibition, QFRET primary screen; recombinant ADAM17, EDANS/DABCYL FRET peptide cleavage; inhibition, % at 6.95 µM; hit rate 0.83% among 370,000; AID 720648;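 active = inhibition above the mean of compounds lying between control limits plus 3 SD, set per campaign, cut at about 8.5% in these data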
SENP1 inh = inhibitors of human SENP1 SUMO protease catalytic domain; recombinant SENP1 catalytic domain, CyPet-SUMO1-YPet FRET cleavage; inhibition, % at 10 µM; hit rate 0.21% among 360,000; AID 624204;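 active = inhibition at least 30% at 10 µM, raw YFP signal under a set limit, fluorescence ratio 0.5 to 1.5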
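Assay system – human recombinant His6-tagged SENP1 catalytic domain enzyme · Input – SENP1 enzyme, 20 pM final · Buffer or medium – Tris pH 8 buffer plus EDTA, NaCl, BME, BSA, NP40, catalase · Schedule – 50 min reaction at room temperature · Technique – FRET read of cyan and yellow fluorescence · Control set – no-enzyme wells low, DMSO-plus-enzyme wells high control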
ADAM10 inh = ADAM10 inhibition, QFRET primary screen. recombinant ADAM10, EDANS/DABCYL FRET peptide cleavage, 3 h. hit rate 0.62% among 370,000. inhibition, % at 7 µM. O14672. AID 720582;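 active = inhibition above a per-campaign cutoff equal to the mean of compounds falling between control-based bounds plus 3 SD, cut at about 20% in these data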
Target sequence (O14672 214-748 limits assumed): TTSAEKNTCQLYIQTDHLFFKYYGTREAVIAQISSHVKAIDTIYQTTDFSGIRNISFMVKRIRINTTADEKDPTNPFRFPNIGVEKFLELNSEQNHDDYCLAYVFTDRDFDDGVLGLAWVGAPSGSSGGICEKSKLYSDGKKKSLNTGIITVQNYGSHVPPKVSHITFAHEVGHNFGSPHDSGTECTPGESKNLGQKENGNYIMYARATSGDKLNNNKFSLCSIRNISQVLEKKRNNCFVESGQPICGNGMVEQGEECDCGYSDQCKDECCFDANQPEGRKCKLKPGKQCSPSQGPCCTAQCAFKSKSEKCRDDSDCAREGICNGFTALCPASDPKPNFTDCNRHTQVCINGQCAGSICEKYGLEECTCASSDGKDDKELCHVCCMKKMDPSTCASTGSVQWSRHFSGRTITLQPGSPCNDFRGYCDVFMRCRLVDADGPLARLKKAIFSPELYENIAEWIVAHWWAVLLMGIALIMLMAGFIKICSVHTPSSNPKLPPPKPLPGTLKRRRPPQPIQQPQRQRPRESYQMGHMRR
FAS TE block = FAS thioesterase (human) inhibition. recombinant FAS-TE, OMFH fluorogenic substrate, fluorescence endpoint. P49327. hit rate 0.67% among 360,000. AID 602261. inhibition, % at 15 µM;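 active = compounds whose normalised, plate-corrected inhibition of enzyme fluorescence in the single-dose primary screen is 50% or more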
FAS-TE conf = FAS thioesterase (human) inhibition, confirmation; shares compounds with FAS TE block; recombinant FAS-TE, OMFH fluorogenic substrate, fluorescence; inhibition, % at 15 µM; hit rate 45% among 2,300;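 active = compounds inhibiting the enzyme by at least 50% at 15 µM in any one of the replicates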
ADAM10 confirm = human ADAM10 inhibition, confirmation; ADAM10 QFRET peptide cleavage, EDANS fluorescence; shares compounds with ADAM10 inh; inhibition, % at 6.95 µM; AID 743208; hit rate 1% among 2,100;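 active = inhibition above about 20% chosen separately for each screening run, limit read from the data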
ADAM17 counter = counter-screen for ADAM10 exosite inhibitors: inhibitors of human ADAM17. shares compounds with ADAM10 inh. ADAM17 QFRET peptide cleavage, EDANS fluorescence. inhibition, % at 6.95 µM. hit rate 0.5% among 2,100. AID 743214;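 active = mean triplicate inhibition above the solvent-only control wells' mean plus 3 SD, cut at about 12% in these data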
Large screens that a line does not name were inactive (follow-up assays come after a bar, where shown). Compounds with a hit are over-represented: about 1.9% of the library has one in this group of screens.

COc1ccccc1C(=O)COC(=O)c1cc([N+](=O)[O-])ccc1N1CCOCC1	FAS TE block 68 | FAS-TE conf 34
CCOC(=O)C(C(=O)NCc1ccc(C)cc1)c1ncc(C(F)(F)F)cc1Cl (configuration not stated)	none
Cc1ccc(OCc2nnc(SCC(=O)c3ccc4ccccc4c3)n2-c2ccc(Cl)cc2)cc1	none (no result: SENP1 inh, FAS TE block)
CC(C)CN1C(=O)[C@@]2(CC(=O)N(C)C2c2ccccc2)c2cc(-n3cc(CCCC#N)nn3)ccc21 (some centres not stated)	none (no result: SENP1 inh, FAS TE block)
CCOC(=O)C1CCN(C(=O)COC(=O)c2cc([N+](=O)[O-])ccc2N2CCOCC2)CC1	FAS TE block 69.6 | FAS-TE conf 71.3
Cc1cc(OCc2nc(N)nc(N)c2-c2ccc(Cl)c(Cl)c2)ccc1[N+](=O)[O-]	FAS TE block 51.2 | FAS-TE conf inactive
CCCCCCCCNC(=O)C1CSCCS(=O)(=O)N1Cc1ccc(OC)cc1 (configuration not stated)	none (no result: SENP1 inh, FAS TE block)
CCC(CO)Nc1cccc2c1S(=O)(=O)N(Cc1cn(Cc3ccc(F)cc3)nn1)Cc1ccccc1O2 (configuration not stated)	none (no result: SENP1 inh, FAS TE block)
C=CCNC(=O)Nc1ccc2c(c1)[C@]1(CC(=O)N(CC(C)C)C1c1ccccc1)C(=O)N2C (some centres not stated)	none (no result: SENP1 inh, FAS TE block)
O=c1[nH]ncc2c3ccccc3n(Cc3ccc(F)cc3)c12	none
CN1C[C@H](C(=O)NC2(C)OC3(O)[C@@H]4CCCN4C(=O)[C@H](Cc4ccccc4)N3C2=O)CC2c3cccc4[nH]cc(c34)C[C@H]21 (some centres not stated)	FAS TE block 59 | FAS-TE conf 73
C[C@]12C(=O)N(c3ccc(C(F)(F)F)cc3)C(=O)N1[C@@H]1c3ccccc3OC[C@@H]1[C@H]2c1ccccc1	FAS TE block 59.7 | FAS-TE conf inactive
NC(=O)[C@H]1CC2(CC(c3cccc(NC(=O)CC(c4ccccc4)c4ccccc4)c3)=NO2)CN1C(=O)c1ccccc1C(=O)c1ccccc1 (some centres not stated)	ADAM10 inh 20, FAS TE block 75 | FAS-TE conf inactive | ADAM10 confirm inactive | ADAM17 counter inactive
Cc1sc(NC(=O)c2ccco2)c(C(Nc2ccccn2)c2ccccc2)c1C (configuration not stated)	FAS TE block 60 | FAS-TE conf inactive
COc1ccc2c(c1)CCCN2C(=O)C1CCCN(S(=O)(=O)c2ccc(C(C)(C)C)cc2)C1 (configuration not stated)	none (no result: SENP1 inh, FAS TE block)
CCCC(=O)OCCNc1cc(Sc2nccn2C)c2nonc2c1[N+](=O)[O-]	FAS TE block 62 | FAS-TE conf 62
Cc1ccc(CN2CC(=O)N3[C@H]4c5ccccc5OC[C@@H]4[C@H](c4ccccc4)[C@]3(C)C2=O)cc1	FAS TE block 50.6 | FAS-TE conf inactive
CC(=O)N1c2ccc(S(=O)(=O)NCC3CCC(C(=O)NCc4ccc(C)o4)CC3)cc2CC1C (configuration not stated)	none
CCCCS(=O)(=O)N1CCCc2nc(-c3ccc(F)cc3)ccc21	none (no result: SENP1 inh, FAS TE block)
O=C(NC(=S)N1CCN(C(c2ccccc2)c2ccccc2)CC1)c1ccc(S(=O)(=O)N2CCOCC2)cc1	FAS TE block 56 | FAS-TE conf inactive
O=[N+]([O-])c1cc(S(=O)(=O)Nc2cccc(C(F)(F)F)c2)ccc1-n1nnc2ccccc21	ADAM10 inh 23, FAS TE block 66 | FAS-TE conf 80 | ADAM10 confirm inactive | ADAM17 counter inactive
Cc1ccc(NC(=O)C2CCCN(c3nnc(-n4cccc4)s3)C2)cc1C (configuration not stated)	none (no result: SENP1 inh, FAS TE block)
O=S1(=O)c2ccc(N3CCSCC3)cc2Oc2ccccc2CN1Cc1cn(Cc2ccc(F)cc2)nn1	none (no result: SENP1 inh, FAS TE block)
C[C@@H]1COc2cc(Br)ccc2S(=O)(=O)N1Cc1cn(CCC2OCCO2)nn1	none (no result: SENP1 inh, FAS TE block)
CC(C)C[C@H]1COc2cccc(N3CCSCC3)c2S(=O)(=O)N1C	none (no result: SENP1 inh, FAS TE block)
COC(=O)C[C@@H]1CC[C@H]2[C@@H](COc3ccc(NS(=O)(=O)c4ccccc4F)cc3C(=O)N2C)O1	none (no result: SENP1 inh, FAS TE block)
O=[N+]([O-])c1ccc(SNc2ccccc2)c([N+](=O)[O-])c1	FAS TE block 57.4 | FAS-TE conf 45.4
O=C(OC12CCCN(C1)/C(=C/c1ccc(Cl)cc1)C2)C1CCCC1 (configuration not stated)	none (no result: SENP1 inh, FAS TE block)
O=C1N2Cc3ccccc3C2CS(=O)(=O)N1C1CCCC1 (configuration not stated)	none (no result: SENP1 inh, FAS TE block)
CCCC[C@@H]1C(=O)N2N=Cc3cscc3[C@H]2N2N=Cc3cscc3[C@@H]12	none (no result: SENP1 inh, FAS TE block)
C=CC[C@H]1c2ccccc2[C@H]2N3N=Cc4ccccc4[C@H]3[C@H](CCCC)C(=O)N2N1C(=O)c1ccccc1	none (no result: SENP1 inh, FAS TE block)
CCN1C(=O)[C@H]2[C@@H](c3ccc(-c4ccc(F)cc4)c(OC)c3)N[C@@](Cc3ccccc3)(C(=O)OC)[C@H]2C1=O	FAS TE block 90 | FAS-TE conf inactive
O=C(CCc1ccccc1)N[C@H]1[C@@H](OC(=O)c2cccnc2)CCC[C@@]12C(=O)N(Cc1ccccc1)c1ccccc12	none (no result: SENP1 inh, FAS TE block)
CCCc1cc(C(=O)Nc2cccc([N+](=O)[O-])c2)cs1	FAS TE block 52 | FAS-TE conf 41
COc1ccc(-c2csc3nc(-c4ccccc4F)oc(=O)c23)cc1	FAS TE block 62.2 | FAS-TE conf 51.2
Cc1cc(S(=O)(=O)ON2C(=O)c3ccccc3C2=O)ccc1F	FAS TE block 82 | FAS-TE conf 79
COc1ccc(C(=O)COC(=O)c2cc([N+](=O)[O-])ccc2N2CCOCC2)c(OC)c1	FAS TE block 75 | FAS-TE conf 75
COc1cccc(-n2c(SCC(N)=O)nnc2-c2ccncc2)c1	none
CCOC1=C2[C@H](c3ccccc3F)N(S(=O)(=O)c3ccc(C)cc3)C[C@H]2n2c(=O)n(-c3ccccc3)c(=O)n2C1	FAS TE block 75.0 | FAS-TE conf inactive
O=C(NN1C(=O)c2ccccc2NC1c1ccc([N+](=O)[O-])o1)c1ccccc1 (configuration not stated)	FAS TE block 52.2 | FAS-TE conf inactive
COc1cccc(-n2c(SCC(=O)Nc3sc4c(c3C(N)=O)CCC4)nc3ccccc3c2=O)c1	FAS TE block 77 | FAS-TE conf inactive
Cc1ccc(Cn2nnc3c2-c2ccccc2S(=O)(=O)N(C2CC2)C3)cc1	none (no result: SENP1 inh, FAS TE block)

Screening data from PubChem BioAssay.
